Activity calls are given as the source filed them. The calls are words filed in the database; no cut-off is given here.
Experiments:
[1] = target: Coagulation factor XI (Homo sapiens, UniProt P03951); test: Inhibition of factor 11a
[2] = target: Coagulation factor X (Homo sapiens, UniProt P00742); test: Inhibition of factor 10a
[3] = target: Prothrombin (Homo sapiens, UniProt P00734); test: Inhibition of thrombin
[4] = tested on: Plasma; test: Anticoagulant activity in human plasma measured by activated […] time; type: functional
Summary of the method: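 Activated partial thromboplastin time in human plasma. Plasma was incubated with compound for 2 min. aPTT reagent was added and incubated 3 min. Prewarmed 30 mM CaCl2 was added and clotting was read up to 300 s. The concentration doubling clotting time was taken from the dose-response curve.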

[5] = tested on: Plasma; test: Anticoagulant activity in human plasma measured by prothrombin time; type: functional
Summary of the method: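 Human plasma with compound prewarmed 3 min at 37 °C, then prewarmed thromboplastin reagent containing calcium added; clotting read over 300 s. Concentration doubling clotting time (2× PT) derived from dose-response curve.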

[6] = organism: Homo sapiens; test: Selectivity for factor 11a over thrombin
Summary of the method: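 IC50s against factor XIa and thrombin were compared as fold selectivity. Both enzymes used Glp-Pro-Arg-AMC, with 50 nM enzyme and 50 µM substrate in Tris-HCl/NaCl/0.02% Tween 20 at pH 7.4. Ten-point endpoint assays ran for 15-30 min at 30 °C with AMC fluorescence read at 355/460 nm. IC50 came from a one-site dose-response fit.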

[7] = organism: Homo sapiens; test: Selectivity for factor 11a over factor 10a
Summary of the method: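 Fold selectivity compared IC50s against factor XIa and factor Xa, both in Tris-HCl/NaCl/Tween 20 buffer at pH 7.4. FXIa: Glp-Pro-Arg-AMC, 50 nM enzyme, 50 µM substrate, 15-30 min at 30 °C. FXa: H-Pro-Phe-Arg-AMC at twice those concentrations, 60 min.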

[8] = target: Trypsin (Homo sapiens, UniProt P07477+P07478+P35030); test: Inhibition of trypsin; type: protein assay
Summary of the method: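 Trypsin activity was read with the fluorogenic substrate Glp-Pro-Arg-AMC. Conditions were 50 nM enzyme and 50 µM substrate in 100 mM Tris-HCl, 200 mM NaCl and 0.02% Tween 20 at pH 7.4. Ten-point dose-response endpoints were taken after 15-30 min at 30 °C. Released AMC was read at ex 355/em 460 nm, and IC50 came from a one-site nonlinear least-squares fit.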

[9] = tested on: Rattus norvegicus; test: Efficacy in rat venous thrombosis model assessed as reduction in thrombus weight at 0.25 mg/kg, iv; type: functional, organism-based; design: dose 0.25 mg/kg
Summary of the method: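 Intravenous infusion at 0.0625 or 0.25 mg/kg in 0.1 M NaOAc pH 4.0 vehicle, started 5 min before induction; clot isolated and weighed 10 min postchallenge. n = 9; Tukey-Kramer test versus vehicle.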

Sequence of Coagulation factor X (P00742 41-179 limits assumed): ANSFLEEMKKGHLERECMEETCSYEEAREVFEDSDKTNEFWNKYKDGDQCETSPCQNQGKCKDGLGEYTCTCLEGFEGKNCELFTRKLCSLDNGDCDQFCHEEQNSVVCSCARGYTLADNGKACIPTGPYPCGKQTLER
Sequence of Coagulation factor X (P00742 235-488 limits assumed): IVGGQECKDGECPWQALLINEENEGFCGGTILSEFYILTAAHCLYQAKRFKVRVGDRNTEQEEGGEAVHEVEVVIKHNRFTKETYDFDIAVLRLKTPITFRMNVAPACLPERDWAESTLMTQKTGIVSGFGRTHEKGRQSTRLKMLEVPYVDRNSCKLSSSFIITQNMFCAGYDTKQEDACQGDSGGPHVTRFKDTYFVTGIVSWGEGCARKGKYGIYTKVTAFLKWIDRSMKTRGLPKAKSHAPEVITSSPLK
Sequence of Coagulation factor XI (P03951 19-387 limits assumed): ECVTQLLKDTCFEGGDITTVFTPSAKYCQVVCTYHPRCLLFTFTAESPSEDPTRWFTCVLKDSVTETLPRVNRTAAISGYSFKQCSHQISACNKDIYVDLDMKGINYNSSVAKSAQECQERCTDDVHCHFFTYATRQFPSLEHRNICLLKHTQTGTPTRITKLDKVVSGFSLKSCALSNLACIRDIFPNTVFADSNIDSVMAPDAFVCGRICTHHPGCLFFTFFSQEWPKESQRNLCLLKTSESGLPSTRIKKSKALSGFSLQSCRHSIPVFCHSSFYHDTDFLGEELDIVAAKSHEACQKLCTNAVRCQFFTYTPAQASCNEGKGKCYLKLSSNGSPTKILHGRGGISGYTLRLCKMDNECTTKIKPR
Sequence of Coagulation factor XI (P03951 388-625 limits assumed): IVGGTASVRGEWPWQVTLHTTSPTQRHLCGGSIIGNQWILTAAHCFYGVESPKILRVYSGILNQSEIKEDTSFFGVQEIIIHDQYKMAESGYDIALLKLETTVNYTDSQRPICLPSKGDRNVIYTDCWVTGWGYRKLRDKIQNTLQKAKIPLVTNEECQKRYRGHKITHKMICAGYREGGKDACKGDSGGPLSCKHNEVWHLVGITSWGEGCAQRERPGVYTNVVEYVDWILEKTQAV

| IC50 [1] | IC50 [2] | IC50 [3] | Selectivity ratio [6] | Selectivity ratio [7] | IC50 [8] | Compound | 2aPTT [4] | 2PT [5] | Activity [9] |
| --- | --- | --- | --- | --- | --- | --- | --- | --- | --- |
| 132 nM | 14900 nM | 5600 nM | – | – | – | CC(C)[C@H](NC(=O)[C@@H](NC(=O)N[C@@H](C)c1ccc(Br)cc1)C1CCCCC1)C(=O)N[C@@H](CCCN=C(N)N)C(=O)c1nccs1 | – | – | – |
| 258 nM | 14300 nM | 2100 nM | – | – | – | CCOC(=O)C(Cc1ccccc1)NC(=O)NN[C@@H](Cc1ccccc1)C(=O)N[C@H](C(=O)N[C@@H](CCCNC(=N)N)C(=O)c1nccs1)C(C)C (stereo partly specified) | – | – | – |
| 1920 nM | > 20000 nM | 935 nM | – | – | – | CC(C)[C@H](NC(=O)[C@H](Cc1ccccc1)NNC(=O)Nc1ccccc1)C(=O)N[C@@H](CCCNC(=N)N)C(=O)c1nccs1 | – | – | – |
| 10 nM | 15000 nM | 1400 nM | 140 | 1500 | – | CC(C)C[C@H](NC(=O)NC(C)c1ccc(Br)cc1)C(=O)N[C@H](C(=O)N[C@@H](CCCNC(=N)N)C(=O)c1nccs1)C(C)C (stereo partly specified) | – | – | – |
| – | > 200000 nM | > 200000 nM | – | – | – | CC(=O)N[C@@H](CC(C)C)C(=O)N[C@H](C(=O)N[C@@H](CCCN=C(N)N)C(=O)c1nccs1)C(C)C | – | – | – |
| 9200 nM | > 200000 nM | 12000 nM | – | – | – | CC(C)C[C@H](NC(=O)NCc1ccc(Cl)c(Cl)c1)C(=O)N[C@H](C(=O)N[C@@H](CCCN=C(N)N)C(=O)c1nccs1)C(C)(C)C | – | – | – |
| – | – | – | 340 | 267 | 12 nM | CC(C)[C@H](NC(=O)[C@H](Cc1ccc(O)cc1)NC(=O)N[C@H](C)c1ccc(Br)cc1)C(=O)N[C@@H](CCCNC(=N)N)C(=O)c1nccs1 | 2.4 µM | 25 µM | Active |

Continued, compound first:

| Compound | IC50 [1] | IC50 [2] | IC50 [3] | Selectivity ratio [6] | Selectivity ratio [7] | IC50 [8] | 2aPTT [4] | 2PT [5] | Activity [9] |
| --- | --- | --- | --- | --- | --- | --- | --- | --- | --- |
| CC(C)[C@H](NC(=O)[C@H](Cc1ccccc1)NNS(=O)(=O)c1ccc(Cl)c(Cl)c1)C(=O)N[C@@H](CCCNC(=N)N)C(=O)c1nccs1 | 2300 nM | – | – | – | – | – | – | – | – |
| CC(C)[C@H](NC(=O)[C@H](CCCNC(N)=O)NC(=O)N[C@H](C)c1ccc(Br)cc1)C(=O)N[C@@H](CCCNC(=N)N)C(=O)c1nccs1 | 30 nM | 1900 nM | 1100 nM | – | – | – | 1.35 µM | 48.6 µM | – |
| CC(C)[C@H](NC(=O)[C@H](Cc1cccnc1)NC(=O)N[C@@H](C)c1ccc(F)cc1)C(=O)N[C@@H](CCCNC(=N)N)C(=O)c1nccs1 | 533 nM | – | 606 nM | – | – | – | – | – | – |
| CC(C)C[C@H](NC(=O)NCc1ccccc1)C(=O)N[C@H](C(=O)N[C@@H](CCCNC(=N)N)C(=O)c1nccs1)C(C)C | 136 nM | > 20000 nM | 2800 nM | – | – | – | – | – | – |
| CC(C)C[C@H](NC(=O)NCc1ccc(Cl)c(Cl)c1)C(=O)N[C@@H](C)C(=O)N[C@@H](CCCNC(=N)N)C(=O)c1nccs1 | 920 nM | 22000 nM | 10000 nM | – | – | – | – | – | – |
| CC(C)[C@H](NC(=O)[C@H](CCCN=C(N)N)NC(=O)N[C@H](C)c1ccc(Br)cc1)C(=O)N[C@@H](CCCN=C(N)N)C(=O)c1nccs1 | 7 nM | 250 nM | 440 nM | – | – | – | – | – | – |
| CC(C)[C@H](NC(=O)[C@H](CC(N)=O)NC(=O)N[C@H](C)c1ccc(Br)cc1)C(=O)N[C@@H](CCCNC(=N)N)C(=O)c1nccs1 | 8 nM | 1600 nM | 400 nM | – | – | – | 0.56 µM | 26.3 µM | – |
| CCOC(=O)C(CC(C)C)NC(=O)NN[C@@H](Cc1ccccc1)C(=O)N[C@H](C(=O)N[C@@H](CCCNC(=N)N)C(=O)c1nccs1)C(C)C (stereo partly specified) | 403 nM | 15400 nM | 2100 nM | – | – | – | – | – | – |
| CC(C)[C@H](NC(=O)[C@H](Cc1ccccc1)NNC(=O)c1ccco1)C(=O)N[C@@H](CCCNC(=N)N)C(=O)c1nccs1 | 2200 nM | – | – | – | – | – | – | – | – |
